From ChEMBL document CHEMBL1150426, “New C5-alkylated indolobenzazepinones acting as inhibitors of tubulin polymerization: cytotoxic and antitumor activities” (J Med Chem, 2008)
Blank lines part the entries; values can stand above or below the compound they belong to. The source made the active and inactive calls. No cut-off for these calls is given here.

How the values were obtained:
MDA-MB-435 = assay: Antiproliferative activity against human MDA-MB-435 cells after 72 hrs; format: functional, cell-based; conditions: MDA-MB-435, 72 h
How it was run: (§1)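 Cells were seeded at 5 × 10³ per well and cultured for 24 h. Test compound in DMSO (under 0.1%) was then added for 72 h. Resazurin was added for 2 h, and fluorescence was read at ex 560 nm / em 590 nm. IC50 was taken as the concentration giving a 50% fall in fluorescence versus untreated cells. Runs were done in triplicate.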

HCT-116 [1] = assay: Induction of apoptosis in human HCT116 cells assessed as activation of caspase 3 at 0.01 to 1 uM after 24 hrs by microtitre plate fluorimeter; format: functional, cell-based
How it was run: (§2)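 Cells seeded 5 × 10⁴/well, then after 24 h given compound at 1, 0.1 or 0.01 µM, or 0.1% DMSO as negative control, for 24 h. Caspase-3/7 substrate in homogeneous assay buffer added; fluorescence read at 527 nm after 1 h.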

MDA-MB-231 [2] = assay: Induction of apoptosis in human MDA-MB-231 cells assessed as activation of caspase 3 at 0.01 to 1 uM after 24 hrs by microtitre plate fluorimeter; format: functional, cell-based; how it was run: as §2
K562 [3] = assay: Cell cycle arrest in human K562 cells assessed as accumulation at S phase at 1 uM after 6 hrs by flow cytometry; format: functional
How it was run: (§3)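 Exponentially growing K562 cells exposed to compound or DMSO for 6, 16 or 24 h; cell-cycle phase distribution determined by flow cytometry; data representative of three independent experiments.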

K562 [4] = assay: Antiproliferative activity against human K562 cells after 72 hrs; format: functional, cell-based; conditions: K562, 72 h; how it was run: as §1
KB = assay: Cytotoxicity against human KB cells after 72 hrs; format: functional, cell-based
How it was run: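 KB cells in EMEM (4.5 g/L glucose, 10% FCS, 1% glutamine) seeded 5 × 10³/well, dosed after 24 h with compound in DMSO (<0.1%). 72 h exposure, then resazurin 2 h; fluorescence ex 560/em 590 nm. IC50 = 50% fluorescence decrease versus untreated; triplicate.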

B16-F10 = assay: Antiproliferative activity against mouse B16F10 cells after 72 hrs; format: functional, cell-based; conditions: B16-F10, 72 h; how it was run: as §1
MCF7 [5] = assay: Antiproliferative activity against human MCF7 cells after 72 hrs; format: functional, cell-based; conditions: MCF7, 72 h; how it was run: as §1
K562 [6] = assay: Cell cycle arrest in human K562 cells assessed as accumulation at G0/G1 phase at 0.05 uM after 24 hrs by flow cytometry; format: functional; how it was run: as §3
K562 [7] = assay: Cell cycle arrest in human K562 cells assessed as accumulation at G2/M phase at 1 uM after 6 hrs by flow cytometry; format: functional; how it was run: as §3
K562 [8] = assay: Cell cycle arrest in human K562 cells assessed as accumulation at G0/G1 phase at 0.05 uM after 16 hrs by flow cytometry; format: functional; how it was run: as §3
K562 [9] = assay: Cell cycle arrest in human K562 cells assessed as accumulation at S phase at 0.05 uM after 16 hrs by flow cytometry; format: functional; how it was run: as §3
K562 [10] = assay: Cell cycle arrest in human K562 cells assessed as accumulation at S phase at 0.05 uM after 24 hrs by flow cytometry; format: functional; how it was run: as §3
K562 [11] = assay: Cell cycle arrest in human K562 cells assessed as accumulation at G0/G1 phase at 1 uM after 6 hrs by flow cytometry; format: functional; how it was run: as §3
K562 [12] = assay: Cell cycle arrest in human K562 cells assessed as accumulation at G0/G1 phase at 0.5 uM after 24 hrs by flow cytometry; format: functional; how it was run: as §3
HCT-116 [13] = assay: Antiproliferative activity against human HCT116 cells after 72 hrs; format: functional, cell-based; conditions: HCT-116, 72 h; how it was run: as §1
A549 = assay: Antiproliferative activity against human A549 cells after 72 hrs; format: functional, cell-based; conditions: A549, 72 h; how it was run: as §1
K562 [14] = assay: Cell cycle arrest in human K562 cells assessed as accumulation at G2/M phase at 0.5 uM after 6 hrs by flow cytometry; format: functional; how it was run: as §3
K562 [15] = assay: Cell cycle arrest in human K562 cells assessed as accumulation at S phase at 0.5 uM after 16 hrs by flow cytometry; format: functional; how it was run: as §3
K562 [16] = assay: Cell cycle arrest in human K562 cells assessed as accumulation at S phase at 0.5 uM after 24 hrs by flow cytometry; format: functional; how it was run: as §3
K562 [17] = assay: Cell cycle arrest in human K562 cells assessed as accumulation at S phase at 0.05 uM after 6 hrs by flow cytometry; format: functional; how it was run: as §3
K562 [18] = assay: Cell cycle arrest in human K562 cells assessed as accumulation at S phase at 1 uM after 24 hrs by flow cytometry; format: functional; how it was run: as §3
MCF7 [19] = assay: Cell cycle arrest in human MCF7 cells assessed as accumulation at G2/M phase at 0.05 uM after 24 hrs by flow cytometry
MDA-MB-231 [20] = assay: Effect on cell morphology in human MDA-MB-231 cells assessed as change in cell size and shape at 0.050 uM after 24 hrs; format: functional, cell-based
How it was run: (§4)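 MDA-MB231 cells on chamber slides treated 24 h at 50 nM, fixed in 3.7% formaldehyde, permeabilized with 0.1% Triton X-100. Stained for β-tubulin (Alexa 488 secondary), actin (Alexa 546 phalloidin) and nuclei (Hoechst 33342); imaged by fluorescence microscopy at 60× and 100×.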

MDA-MB-231 [21] = assay: Induction of apoptosis in human MDA-MB-231 cells assessed as activation of caspase 7 at 0.01 to 1 uM after 24 hrs by microtitre plate fluorimeter; format: functional, cell-based; how it was run: as §2
HT-29 = assay: Antiproliferative activity against human HT29 cells after 72 hrs; format: functional, cell-based; conditions: HT-29, 72 h; how it was run: as §1
K562 [22] = assay: Cell cycle arrest in human K562 cells assessed as accumulation at G2/M phase at 0.5 uM after 16 hrs by flow cytometry; format: functional; how it was run: as §3
K562 [23] = assay: Induction of apoptosis in human K562 cells assessed as activation of caspase 3 at 0.01 to 1 uM after 24 hrs by microtitre plate fluorimeter; format: functional, cell-based; how it was run: as §2
K562 [24] = assay: Cell cycle arrest in human K562 cells assessed as accumulation at G2/M phase at 0.5 uM after 24 hrs by flow cytometry; format: functional; how it was run: as §3
K562 [25] = assay: Cell cycle arrest in human K562 cells assessed as accumulation at G2/M phase at 0.05 uM after 6 hrs by flow cytometry; format: functional; how it was run: as §3
[26] = Inhibition of sheep brain tubulin polymerization; design: species or system Ovis aries
How it was run: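 Sheep brain tubulin (about 2–3 mg/mL), purified by two assembly–disassembly cycles, in 0.1 M MES, 0.5 mM MgCl₂, 1 mM EGTA, 1 mM GTP, pH 6.6. Assembly followed by turbidity at 350 nm, 37 °C.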

K562 [27] = assay: Cell cycle arrest in human K562 cells assessed as accumulation at S phase at 0.5 uM after 6 hrs by flow cytometry; format: functional; how it was run: as §3
K562 [28] = assay: Cell cycle arrest in human K562 cells assessed as accumulation at G2/M phase at 0.05 uM after 16 hrs by flow cytometry; format: functional; how it was run: as §3
K562 [29] = assay: Cell cycle arrest in human K562 cells assessed as accumulation at G0/G1 phase at 0.5 uM after 16 hrs by flow cytometry; format: functional; how it was run: as §3
MDA-MB-231 [30] = assay: Effect on cell morphology in human MDA-MB-231 cells assessed as change in cellular mass at 0.050 uM after 24 hrs; format: functional, cell-based; how it was run: as §4
MCF7 [31] = assay: Cell cycle arrest in human MCF7 cells assessed as accumulation at G2/M phase at 0.1 uM after 24 hrs by flow cytometry
K562 [32] = assay: Cell cycle arrest in human K562 cells assessed as accumulation at G2/M phase at 1 uM after 24 hrs by flow cytometry; format: functional; conditions: in the assay text read “at 0.1 uM” for “at 1 uM”; how it was run: as §3
MDA-MB-231 [33] = assay: Cell cycle arrest in human MDA-MB-231 cells assessed as accumulation at G2/M phase at 0.1 uM after 24 hrs by flow cytometry
K562 [34] = assay: Cell cycle arrest in human K562 cells assessed as accumulation at G2/M phase at 0.05 uM after 24 hrs by flow cytometry; format: functional; how it was run: as §3
K562 [35] = assay: Cell cycle arrest in human K562 cells assessed as accumulation at G2/M phase at 1 uM after 16 hrs by flow cytometry; format: functional; how it was run: as §3
K562 [36] = assay: Cell cycle arrest in human K562 cells assessed as accumulation at G0/G1 phase at 0.05 uM after 6 hrs by flow cytometry; format: functional; how it was run: as §3
K562 [37] = assay: Cell cycle arrest in human K562 cells assessed as accumulation at G0/G1 phase at 1 uM after 16 hrs by flow cytometry; format: functional; how it was run: as §3
L1210 = assay: Antiproliferative activity against mouse L1210 cells after 72 hrs; format: functional, cell-based; conditions: L1210, 72 h; how it was run: as §1
MDA-MB-231 [38] = assay: Cell cycle arrest in human MDA-MB-231 cells assessed as accumulation at G2/M phase at 0.05 uM after 24 hrs by flow cytometry
K562 [39] = assay: Cell cycle arrest in human K562 cells assessed as accumulation at G0/G1 phase at 1 uM after 24 hrs by flow cytometry; format: functional; how it was run: as §3
HCT-116 [40] = assay: Induction of apoptosis in human HCT116 cells assessed as activation of caspase 7 at 0.01 to 1 uM after 24 hrs by microtitre plate fluorimeter; format: functional, cell-based; how it was run: as §2
K562 [41] = assay: Cell cycle arrest in human K562 cells assessed as accumulation at G0/G1 phase at 0.5 uM after 6 hrs by flow cytometry; format: functional; how it was run: as §3
[42] = Antitumor activity against human U87 tumor transplanted in chick chorio-allantoic membrane assessed as reduction of tumor volume at 10 uM after 4 days; format: functional, U-87MG ATCC; design: scale not given: the % may be the effect or the level left
How it was run: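 U87 glioma cells (5 × 10⁶ in 20 µL medium) grafted on chick CAM on embryonic day 10; size-matched tumors grouped on day 2. 20 µL drug at 10 µM applied locally once daily, days 3–6 of tumor growth; controls got solvent. Volume V = 4/3πr³ from length and width, six tumors per group.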

K562 [43] = assay: Cell cycle arrest in human K562 cells assessed as accumulation at S phase at 1 uM after 16 hrs by flow cytometry; format: functional; how it was run: as §3
K562 [44] = assay: Induction of apoptosis in human K562 cells assessed as activation of caspase 7 at 0.01 to 1 uM after 24 hrs by microtitre plate fluorimeter; format: functional, cell-based; how it was run: as §2
MDA-MB-231 [45] = assay: Antiproliferative activity against human MDA-MB-231 cells after 72 hrs; format: functional, cell-based; conditions: MDA-MB-231, 72 h; how it was run: as §1

IC50 (MDA-MB-435): 0.07 µM
IC50 (K562 [4]): 0.07 µM
IC50 (B16-F10): 0.068 µM
IC50 (MCF7 [5]): 0.04 µM
IC50 (HCT-116 [13]): 0.042 µM
IC50 (A549): 0.05 µM
IC50 (HT-29): 0.042 µM
IC50 [26]: 1.9 µM
IC50 (L1210): 0.034 µM
IC50 (MDA-MB-231 [45]): 0.03 µM
Compound: CC[C@@H]1NC(=O)c2[nH]c3ccccc3c2-c2ccccc21
Activity (HCT-116 [1]): Active
Activity (MDA-MB-231 [2]): Active
Activity (K562 [3]): 91.1%
IC50 (KB): 0.037 µM
Activity (K562 [6]): 14.6%
Activity (K562 [7]): 8.1%
Activity (K562 [8]): 1%
Activity (K562 [9]): 97.6%
Activity (K562 [10]): 49.1%
Activity (K562 [11]): 0.2%
Activity (K562 [12]): 1.2%
Activity (K562 [14]): 32%
Activity (K562 [15]): 47.3%
Activity (K562 [16]): 53.4%
Activity (K562 [17]): 94.3%
Activity (K562 [18]): 69.5%
Activity (MCF7 [19]): 65.6%
Activity (MDA-MB-231 [20]): Active
Activity (MDA-MB-231 [21]): Active
Activity (K562 [22]): 51.5%
Activity (K562 [23]): Active
Activity (K562 [24]): 44.7%
Activity (K562 [25]): 4.9%
Activity (K562 [27]): 67.8%
Activity (K562 [28]): 1.1%
Activity (K562 [29]): 0.6%
Activity (MDA-MB-231 [30]): Active
Activity (MCF7 [31]): 62.6%
Activity (K562 [32]): 20.3%
Activity (MDA-MB-231 [33]): 100%
Activity (K562 [34]): 24.9%
Activity (K562 [35]): 43.4%
Activity (K562 [36]): 0.3%
Activity (K562 [37]): 2.4%
Activity (MDA-MB-231 [38]): 44.5%
Activity (K562 [39]): 7.6%
Activity (HCT-116 [40]): Active
Activity (K562 [41]): 0.2%
Activity [42]: 76%
Activity (K562 [43]): 52.8%
Activity (K562 [44]): Active

IC50 [26]: 1 µM
Compound: CCCCC1NC(=O)c2[nH]c3ccccc3c2-c2ccccc21 (racemic)
IC50 (KB): 0.035 µM

IC50 [26]: 51 µM
Compound: COc1ccc2[nH]c3c(c2c1)-c1ccccc1[C@H](C)NC3=O
IC50 (KB): 3.5 µM

IC50 [26]: 2 µM
Compound: CCCC1NC(=O)c2[nH]c3ccccc3c2-c2ccccc21 (racemic)
IC50 (KB): 0.032 µM
